Screening results from PubChem BioAssay.
In the library only some 2.5% were active in any assay of this set; here they are far more common.
GalR3 antag: antagonists of human GalR3. O60755. 0.44% of 360,000 active. HEK293 GalR3-CNG cAMP membrane potential fluorescence; galR3 body fused to GalR1 C-terminus. inhibition, % at 3 µM;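 active means inhibition above the screen-wide average plus 3 SD, cut at about 13% in these data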;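 further: forskolin and galanin both at EC90 stimulate the cells; cAMP rise reported by CNG channel membrane potential dye signal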
Target sequence (O60755 1-299 limits assumed): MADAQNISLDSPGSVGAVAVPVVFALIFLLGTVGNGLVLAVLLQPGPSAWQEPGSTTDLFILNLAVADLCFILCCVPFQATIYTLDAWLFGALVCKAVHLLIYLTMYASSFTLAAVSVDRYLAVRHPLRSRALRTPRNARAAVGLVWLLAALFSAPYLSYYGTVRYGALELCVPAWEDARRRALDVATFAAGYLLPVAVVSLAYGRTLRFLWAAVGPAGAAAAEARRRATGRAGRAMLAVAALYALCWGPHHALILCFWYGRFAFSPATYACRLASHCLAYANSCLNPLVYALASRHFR
NR2E3 ag-1: agonists of human NR2E3 nuclear receptor; Q9Y5X4; CHO-S Gal4-NCOR/VP16-NR2E3 two-hybrid, luciferase; inhibition of corepressor binding, % at 3.98 µM; 0.35% of 360,000 active; AID 602229;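 active means inhibition above the mean of all tested compounds plus 3 SD, cut at about 70% in these data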;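 further: higher means lower luciferase signal from less NR2E3 corepressor binding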
bovine MsrA act: activators of bovine methionine sulfoxide reductase A. 0.3% of 360,000 active. purified bovine MsrA, absorbance read-out. activation, % at 10.6 µM; in the data active means activation above about 7.5%
NR2E3 ag-2: NR2E3 (human) agonism. GST-NR2E3/biotin-RetCOR TR-FRET, 1536-well. inhibition of corepressor binding, % at 4.78 µM. 0.12% of 320,000 active. AID 2300;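 active means percent inhibition above the cutoff of mean plus 3 SD of all tested compounds, set per screening campaign, cut at about 20% in these data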
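System: GST-tagged NR2E3 plus biotinylated RetCOR corepressor; Amount: 1.35 nM GST-tagged NR2E3 final; Dosing: single nominal compound dose of 4.8 µM; Schedule: 5 h incubation at 4 °C; Technique: TR-FRET with europium anti-GST and streptavidin-D2, 340 nm excitation; Controls: biotin wells as high control, 0.6% DMSO wells as low control.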
NadD inh: NadD (S. aureus) enzyme inhibition; purified NadD enzyme, colorimetric absorbance read-out; inhibition, % at 20 µM; 0.78% of 360,000 active; in the data active means inhibition above about 26%
MsrA inh: bovine MsrA inhibition; purified bovine MsrA, absorbance read-out; inhibition, % at 15.5 µM; 0.75% of 360,000 active; in the data active means inhibition above about 4.5%
NR2E3 ag confirm: confirmation of human NR2E3 agonists; shares compounds with NR2E3 ag-1; inhibition, % at 3.98 µM; CHO-S mammalian two-hybrid NR2E3-NCOR, luciferase luminescence; 51% of 2,300 active;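 active means average inhibition above a cutoff equal to the mean inhibition of all tested compounds plus one SD, cut at about 70% in these data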
VP16 counter: GAL4-VP16 reporter inhibition in NR2E3 agonist counterscreen; shares compounds with NR2E3 ag-1; CHO-S GAL4-VP16 luciferase reporter, luminescence; inhibition, % at 3.98 µM; 29% of 2,300 active; AID 624379;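 active means mean inhibition above a cutoff equal to the average over all tested compounds plus one standard deviation, cut at about 70% in these data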;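 further: luciferase from a UAS reporter driven by GAL4-VP16 transactivation; higher means less reporter light so more repression of VP16 activity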
A number is an active result; – = inactive; · = not tested or not shown.

SMILES	GalR3 antag	NR2E3 ag-1	bovine MsrA act	NR2E3 ag-2	NadD inh	MsrA inh	NR2E3 ag confirm	VP16 counter
CCOc1ccccc1NC(=O)CSc1nc2nc(-c3cccs3)cc(C(F)(F)F)c2c(=O)[nH]1	–	–	–	–	–	–	·	·
COc1ccc(S(=O)(=O)Nc2ccc(CC#N)cc2)cc1	–	–	–	–	–	–	·	·
CCOc1ccc(Nc2nc(Cc3nnc(SCC(=O)NCc4ccco4)n3CC)cs2)cc1	–	–	–	–	–	–	·	·
Cc1cc(C)n(CC(=O)NC2CCCN(Cc3ccc(Cl)cc3)C2)n1 (stereo unspecified)	–	–	–	–	–	–	·	·
Cc1cc(=O)[nH]c(SCC(=O)Nc2ccc(Br)cc2)c1C#N	–	78	–	–	–	–	98	90
CC(C)c1ccc(-c2csc(NC(=O)c3cccs3)c2C(=O)O)cc1	–	–	–	–	–	–	94	–
COC(=O)c1sc(NC(=O)c2ccc([N+](=O)[O-])o2)c(C#N)c1C	–	–	–	–	–	–	·	·
Cc1ccc2[nH]c3c(N4CCc5ccccc5C4)ncnc3c2c1	–	–	–	–	–	–	94	77
Cc1ccc(CNC(=S)NC2CCC(C(C)(C)C)CC2)cc1 (stereo unspecified)	–	–	–	·	–	–	·	·
Cc1csc(SCC(=O)c2cc(C)n(Cc3cccs3)c2C)n1	–	–	–	–	–	–	–	–
C[C@H]1c2cccc(O)c2C(=O)C2C(=O)C3(O)C(=O)C(C(N)=O)C(=O)[C@@H](N(C)C)[C@@H]3[C@@H](O)[C@@H]21 (stereo partly specified)	·	–	–	·	–	–	·	·
CN(C)S(=O)(=O)N1CCC(Oc2ccc(C(=O)N3C[C@H]4CC[C@H]3C4)cc2)CC1	–	–	–	–	–	–	–	–
COc1cc(/C=C/C(=O)OCC(=O)c2ccc[nH]2)cc(OC)c1OC	–	–	–	·	–	–	·	·
NS(=O)(=O)c1ccc(NC(=S)N2CCN(Cc3ccc(Cl)c(Cl)c3)CC2)cc1	–	–	–	–	–	–	·	·
Cc1ccc(NS(=O)(=O)c2ccc(NC(=O)C3CC3)cc2)c(C)c1	–	–	–	–	–	–	–	–
Cc1c(/C(O)=C2/C(=O)C(=O)N(Cc3cccnc3)C2c2ccccn2)cnn1-c1ccccc1 (stereo unspecified)	–	83	–	–	–	–	–	–
N#Cc1ccc(C(=O)NC23CC4CC(CC(C4)C2)C3)cc1	–	–	–	–	–	–	·	·
Cc1ccnc(NS(=O)(=O)c2ccc(NC(=O)/C=C/c3ccccc3)cc2)n1	–	–	–	–	–	–	·	·
COC(=O)[C@@]1(C)[C@H]2C(=O)N(C)C(=O)[C@H]2[C@H]2CN=C(SCc3ccc(Cl)cc3)N21	–	–	–	·	–	–	·	·
Fc1ccc2[nH]c3c(N4CCc5ccccc5C4)ncnc3c2c1	–	73	–	–	–	–	94	87
NS(=O)(=O)c1ccc(CCNc2nn3c(-c4ccc(F)c(Cl)c4)cnc3s2)cc1	–	–	–	·	–	–	–	–
CC(=O)c1c(C)[nH]c(C(=O)CSc2nnc(N)s2)c1C	–	–	–	–	–	–	·	·
COc1ccc(-c2nc3ccccn3c2C=O)cc1	–	–	–	–	–	–	·	·
Cc1ccc(-c2csc(C3C(N)=NC(S)=C(C#N)C34CCCCC4)n2)cc1 (stereo unspecified)	–	–	–	–	–	–	·	·
CC(C)C[C@@H](CN1CCC[C@@H]1CN1C(=S)NC[C@@H]1Cc1ccc(O)cc1)N1C[C@H](Cc2ccccc2)N(CCc2ccccc2)C1=S	·	–	–	·	–	·	–	–
SMILES	GalR3 antag	NR2E3 ag-1	bovine MsrA act	NR2E3 ag-2	NadD inh	MsrA inh	NR2E3 ag confirm	VP16 counter
CCOCCOc1cccc(C(=O)NC(c2ccccc2)c2ccccc2)c1	–	–	–	–	–	–	·	·
Cc1nc(Nc2ccc(Cl)cc2Cl)sc1C(=O)Nc1ccccc1	–	–	–	–	–	–	·	·
N#Cc1ccsc1NC(=O)CSc1ncnc2ccccc12	–	–	–	–	–	–	·	·
N#Cc1c(Cl)nsc1NC(=O)c1ccccc1	–	85	–	–	–	–	99	88
CCN1/C(=C/C(C)=C/c2sc3ccccc3[n+]2CC)Sc2ccccc21	–	92	–	–	–	–	100	95
COc1ccc(S(=O)(=O)NCC(=O)NCc2cc(=O)n(C)c(=O)n2C)cc1C	–	–	–	–	–	–	·	·
COc1ccccc1CC(=O)N1CCN(c2cccc(C(F)(F)F)c2)CC1	–	–	–	–	–	–	94	71
O=C(Nc1cc(S(=O)(=O)N2CCCCC2)ccc1Cl)c1ccccc1NS(=O)(=O)c1ccc(F)cc1	–	96	–	–	–	–	99	85
Cc1ccc(N(C(C)C(=O)Nc2cc(Cl)ccc2Oc2ccccc2)S(C)(=O)=O)cc1 (stereo unspecified)	–	–	–	–	–	–	·	·
COc1ccc(CN(C)Cc2nc(Cc3cccc(F)c3)no2)c2cccnc12	–	80	–	–	–	–	92	81
Cc1ccc(NC(=O)CSc2nc3ccccc3c(=O)[nH]2)cc1[N+](=O)[O-]	–	–	–	·	–	–	–	–
O=C(NCc1ccccc1)N1CCN(c2ccc(Cl)c(Cl)c2)CC1	–	77	–	–	–	–	93	76
O=[N+]([O-])c1ccc(NC2CCCC2)cc1	–	–	–	–	–	–	·	·
CCC(=O)N1CCN(c2ccc(NC(=O)c3cc4ccccc4o3)cc2Cl)CC1	–	–	–	–	–	–	·	·
COc1ccc(NC(C)=O)cc1S(=O)(=O)NC(Cc1ccccc1)C(=O)NC(C)c1ccccn1 (stereo unspecified)	–	–	–	·	–	–	·	·
Cc1ccc(C(=O)C2=C(O)C(=O)N(Cc3cccnc3)C2c2ccc(Cl)cc2)o1 (stereo unspecified)	–	–	–	–	–	–	·	·
COc1ccc(NC(=O)/C(Cl)=C(/Cl)S(=O)Cc2ccc(Cl)cc2)cn1 (stereo unspecified)	35	87	–	·	–	–	99	–
CN(C)S(=O)(=O)N1CCC(Oc2ccc(C(=O)N3C[C@@H]4CCC[C@H]3C4)cc2)CC1	–	–	–	–	–	–	·	·
O=c1c2ccccc2oc2cc(C#CC3(O)CCCCC3)ccc12	–	–	–	–	–	–	–	–
Cc1nc2ncnn2c(N2CCN(c3cccc(C(F)(F)F)c3)CC2)c1C	–	71	–	–	–	–	72	–
Cc1occc1C(=O)N1CCN(c2ccccc2)CC1	–	–	–	–	–	–	·	·
CC(NS(=O)(=O)OCC(Cl)(Cl)Cl)c1ccc(C(C)(C)C)cc1 (stereo unspecified)	–	–	–	–	–	–	–	–
CC(=O)N1CC(C)Sc2ccc(S(=O)(=O)NCCc3ccc(C)cc3)cc21 (stereo unspecified)	–	80	–	–	–	–	74	–
Cc1nc2ccccc2c2c1CC(C(C)(Cl)Br)O2 (stereo unspecified)	–	–	–	–	–	–	78	–
CC(=O)N(Cc1ccc(Br)cc1)c1ccccc1C(=O)O	–	–	–	–	–	–	·	·
